pIC50, pKi: −log10 of the molar value. In brackets after ≈: the same amount, converted by molar mass.
How the values were obtained:
[1] = Oral Bioavailability was measured as Maximal observed concentration (Cmax) value at dose 125 mg/kg; b = No compound detectable in blood above the detection limit of 0.1 uM; assay type: ADME, organism-based; parameters: dose 125 mg/kg, route oral; conditions: in vivo
Summary of the method: (§1)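 Female Balb/c mice, fasted 24 h before and during the study, water ad libitum. Dosed by oral gavage at 125 mg/kg in a liquid formulation. Heparinized whole blood sampled at various times, methanol-extracted, cleaned on sulfobenzyl SPE, then RP-C18 HPLC with UV at 200 nm against an internal standard. Cmax taken as observed; AUC calculated. Detection limit 0.1 µM.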

[2] = Solubility (phosphate-buffered saline, pH =7.4); assay type: physicochemical; conditions: read-out: S
Summary of the method: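 About 1 mg of lyophilized amorphous inhibitor in 1 mL PBS (pH 7.4), vortexed 1 min and sonicated 30 min at 37 °C. Filtered, then centrifuged at 100 000 rpm for 30 min. Supernatant run on RP-C18 HPLC (10 mM NH4OAc/CH3CN 50/50, UV 210 nm) and quantified by external standard. Minimum detectable 0.1 µg/mL.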

[3] = Oral Bioavailability was measured as area-under-curve(AUC) value at dose 125 mg/kg; b = No compound detectable in blood above the detection limit of 0.1 uM; assay type: ADME, organism-based; conditions: in vivo; summary of the method: as §1
[4] = molecular target: Human immunodeficiency virus type 1 protease (Human immunodeficiency virus 1, UniProt Q72874); experiment: Binding affinity against HIV-1 protease
Summary of the method: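 Recombinant HIV-1 PR expressed in E. coli JM105 and purified to homogeneity. Enzyme incubated at 37 °C in 0.1 M MES, 0.37 M NaCl, 4 mM EDTA, pH 6.25, with 280 µM chromogenic nonapeptide substrate (pNph). Initial rates taken from the absorbance decrease at 298 nm. IC50 fitted, then Ki = (IC50 − Et/2)/(1 + S/Km). Mean of two determinations; DMSO ≤5%.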

[5] = test system: Human immunodeficiency virus 1; experiment: Antiviral activity against HIV-1, IIIB, in MT-4 Cells; assay type: functional, organism-based; conditions: Human immunodeficiency virus 1, MT4
Summary of the method: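 HIV-1 strain IIIB-induced cytopathic effect in HTLV-I-transformed MT4 cells. Virus adsorbed to cells at 1 × 10⁶ cells/mL, 37 °C, 1 h. Compounds added postadsorption, final 1 × 10⁵ cells/mL. Inoculum set to kill 90% of cells in 5 days. Mock-infected and compound-only controls run. DMSO ≤0.3%, medium with 10% FBS. Viability read by MTT after 5 days. Mean of repeat determinations.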

[6] = Oral Bioavailability was measured as Maximal observed concentration (Cmax) value at dose 125 mg/kg; assay type: ADME, organism-based; parameters: dose 125 mg/kg, route oral; conditions: in vivo; summary of the method: as §1
[7] = Oral Bioavailability was measured as area-under-curve(AUC) value at dose 125 mg/kg; assay type: ADME, organism-based; conditions: in vivo; summary of the method: as §1
MT4 [8] = experiment: Antiviral Activity against HIV-1, IIIB, in MT-4 Cells; d indicates no activity at 10 uM; assay type: functional, cell-based, Homo sapiens
Summary of the method: (§2)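 MT4 cells infected with HIV-1 IIIB; virus adsorbed at 1 × 10⁶ cells/mL, 37 °C, 1 h, then plated at 1 × 10⁵ cells/mL with compound added postadsorption. Inoculum set to kill 90% of cells in 5 days. Incubated 5 days; viability of infected and mock-infected cells by MTT, read spectrophotometrically. Medium with 10% FBS; DMSO ≤0.3%. Values given as mean ± SD, n in parentheses.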

[9] = Oral Bioavailability was measured as area-under-curve(AUC) value at dose 125 mg/kg;b = No compound detectable in blood above the detection limit of 0.1 uM; assay type: ADME, organism-based; conditions: in vivo; summary of the method: as §1
MT4 [10] = experiment: Antiviral Activity against HIV-1, IIIB, in MT-4 Cells; d indicates no activity at 3 uM; assay type: functional, cell-based, Homo sapiens; summary of the method: as §2

SMILES | solubility [2] [µM] | pKi [4] | pIC50 [5] | Cmax [6] [nM] | AUC [7] [µM·h] | also measured
CC(C)(C)[C@H](NC(=O)OCc1ccccc1)C(=O)N[C@@H](Cc1ccccc1)[C@@H](O)[C@@H](NCc1ccc(OCCN2CCOCC2)cc1)C(=O)N[C@H]1c2ccccc2C[C@H]1O | 14.5 (≈ 11.9 µg/mL) | 8.02 | 7.33 | – | – | Cmax [1]: No compound detectable; AUC [3]: No compound detectable
COc1ccc(CN[C@@H](C(=O)N[C@H]2c3ccccc3C[C@H]2O)[C@H](O)[C@H](Cc2ccccc2)NC(=O)[C@@H](NC(=O)OCc2ccccc2)C(C)(C)C)cc1 | < 1 | 8.02 | 6.60 | 16500 | 82.5 | –
COc1ccc(CN[C@@H](C(=O)NC2c3ccccc3C[C@H]2O)[C@H](O)[C@H](Cc2ccccc2)NC(=O)[C@@H](NC(=O)CCc2ccccc2O)C(C)(C)C)cc1 (stereo partly specified) | – | 7.89 | 6.80 | 1800 | 11.8 | –
COc1ccc(CN[C@@H](C(=O)NC2c3ccccc3C[C@H]2O)[C@H](O)[C@H](Cc2ccccc2)NC(=O)[C@@H](NC(=O)CCc2ccc(OC)c(O)c2)C(C)(C)C)cc1 (stereo partly specified) | – | 8.11 | 7.06 | 250 | 0.2 | –
CCC(C)C(NC(=O)OCc1ccccc1)C(=O)N[C@@H](Cc1ccccc1)[C@@H](O)[C@@H](NCc1ccc(OC)cc1)C(=O)N[C@@H]1c2ccccc2CC1O (stereo partly specified) | – | 8.09 | 5.96 | – | – | –
COc1ccc(CN[C@@H](C(=O)NC2c3ccccc3C[C@H]2O)[C@H](O)[C@H](Cc2ccccc2)NC(=O)[C@@H](NC(=O)/C=C/c2ccc(OC)cc2O)C(C)(C)C)cc1 (stereo partly specified) | – | 7.74 | 6.62 | – | – | –
COc1ccc(CN[C@@H](C(=O)N[C@H]2c3ccccc3C[C@H]2O)[C@H](O)[C@H](Cc2ccccc2)NC(=O)[C@@H](NC(=O)Nc2cccc(OC)c2OC)C(C)(C)C)cc1 | – | 7.89 | 6.27 | – | – | –
COc1ccc(CN[C@@H](C(=O)N[C@H]2c3ccccc3C[C@H]2O)[C@H](O)[C@H](Cc2ccccc2)NC(=O)[C@@H](NC(=O)CCc2nc3ccccc3[nH]2)C(C)(C)C)cc1 | 12.2 (≈ 9.28 µg/mL) | 8.03 | 7.01 | – | – | Cmax [1]: No compound detectable; AUC [3]: No compound detectable
CC(=O)NCc1ccc(CN[C@@H](C(=O)N[C@H]2c3ccccc3C[C@H]2O)[C@H](O)[C@H](Cc2ccccc2)NC(=O)OC(C)(C)C)cc1 | – | 7.15 | 5.59 | – | – | –
CC(C)(C)OC(=O)N[C@@H](Cc1ccccc1)[C@@H](O)[C@@H](NCc1ccc(CNC(=O)Nc2ccccc2)cc1)C(=O)N[C@@H]1c2ccccc2C[C@H]1O | – | 7.48 | – | – | – | IC50 (MT4 [8]): No activity
COc1ccc(CN[C@@H](C(=O)N[C@@H]2c3ccccc3C[C@H]2O)[C@H](O)[C@H](Cc2ccccc2)NC(=O)C(CC(N)=O)NC(=O)OCc2ccccc2)cc1 (stereo partly specified) | – | 7.82 | 5.85 | – | – | –
CC(C)(C)[C@H](NC(=O)OCc1ccccc1)C(=O)N[C@@H](Cc1ccccc1)[C@@H](O)[C@@H](NCc1ccc(OCCO)cc1)C(=O)N[C@H]1c2ccccc2C[C@H]1O | 16.5 (≈ 12.4 µg/mL) | – | 6.81 | 2600 | 5.9 | –
COc1ccc(CN[C@@H](C(=O)N[C@H]2c3ccccc3CC2O)[C@H](O)[C@H](Cc2ccccc2)NC(=O)[C@@H](NC(=O)OCc2ccccc2)C(C)C)cc1 (stereo partly specified) | 2.9 (≈ 2.06 µg/mL) | 8.09 | 6.46 | 12300 | 137 | –
CC(=O)NCc1ccc(CN[C@@H](C(=O)N[C@H]2c3ccccc3C[C@H]2O)[C@H](O)[C@H](Cc2ccccc2)NC(=O)[C@@H](NC(=O)OCc2ccccc2)C(C)(C)C)cc1 | 25.3 (≈ 19.3 µg/mL) | 8.24 | 7.00 | – | – | Cmax [1]: No compound detectable; AUC [3]: No compound detectable
CCOc1ccc(CN[C@@H](C(=O)N[C@@H]2c3ccccc3C[C@H]2O)[C@H](O)[C@H](Cc2ccccc2)NC(=O)OC(C)(C)C)cc1 | – | 7.04 | – | – | – | IC50 (MT4 [8]): No activity
COc1ccc(CN[C@@H](C(=O)NC(C(=O)NCc2nc3ccccc3[nH]2)c2ccccc2)[C@H](O)[C@H](Cc2ccccc2)NC(=O)OC(C)(C)C)cc1 (stereo partly specified) | – | 7.96 | 6.42 | – | – | –
COc1ccc(CN[C@@H](C(=O)N[C@@H]2c3ccccc3C[C@H]2O)[C@H](O)[C@H](Cc2ccccc2)NC(=O)OC(C)(C)C)cc1 | – | 7.19 | – | – | – | IC50 (MT4 [8]): No activity

SMILES | solubility [2] [µM] | pKi [4] | pIC50 [5] | Cmax [6] [nM] | AUC [7] [µM·h] | also measured
COc1ccc(CN[C@@H](C(=O)NC2c3ccccc3C[C@H]2O)[C@H](O)[C@H](Cc2ccccc2)NC(=O)[C@@H](NC(=O)CSc2nnn(C)n2)C(C)(C)C)cc1 (stereo partly specified) | 78 (≈ 58.1 µg/mL) | 7.92 | 6.74 | 2800 | 7.4 | –
CC(C)(C)[C@H](NC(=O)OCc1ccccc1)C(=O)N[C@@H](Cc1ccccc1)[C@@H](O)[C@@H](NCc1ccc(CNC(=O)Nc2ccccc2)cc1)C(=O)N[C@H]1c2ccccc2C[C@H]1O | < 1 | 8.48 | 6.76 | – | – | Cmax [1]: No compound detectable; AUC [9]: No compound detectable
CC(C)(C)OC(=O)N[C@@H](Cc1ccccc1)[C@@H](O)[C@@H](NCc1ccc(CNC(=O)CCc2nc3ccccc3[nH]2)cc1)C(=O)N[C@H]1c2ccccc2C[C@H]1O | – | 7.39 | 5.36 | – | – | –
COc1ccc(CN[C@@H](C(=O)NC(C(=O)NCc2nc3ccccc3[nH]2)C(C)C)[C@H](O)[C@H](Cc2ccccc2)NC(=O)OC(C)(C)C)cc1 (stereo partly specified) | 9 (≈ 6.06 µg/mL) | 8.11 | 6.29 | 9100 | 127 | –
CC(C)(C)OC(=O)N[C@@H](Cc1ccccc1)[C@@H](O)[C@@H](NCc1ccc(CNC(=O)OCc2ccccc2)cc1)C(=O)N[C@H]1c2ccccc2C[C@H]1O | – | – | – | – | – | IC50 (MT4 [8]): No activity
CC(C)(C)OC(=O)N[C@@H](Cc1ccccc1)[C@@H](O)[C@@H](NCc1ccc(CNC(=O)CCc2nc3ccccc3[nH]2)cc1)C(=O)NCc1ccccc1 | – | – | – | – | – | IC50 (MT4 [10]): No activity
COc1ccc(CN[C@@H](C(=O)N[C@@H]2c3ccccc3C[C@H]2O)[C@H](O)[C@H](Cc2ccccc2)NC(=O)C(CC(=O)O)NC(=O)OCc2ccccc2)cc1 (stereo partly specified) | – | 7.66 | – | – | – | IC50 (MT4 [10]): No activity
CC(C)(C)OC(=O)N[C@@H](Cc1ccccc1)[C@@H](O)[C@@H](NCc1ccc(OCCO)cc1)C(=O)N[C@@H]1c2ccccc2C[C@H]1O | – | 7.10 | 5.40 | – | – | –
COc1ccc(CN[C@@H](C(=O)N[C@H](C(=O)NCc2nc3ccccc3[nH]2)C(C)C)[C@H](O)[C@H](Cc2ccccc2)NC(=O)[C@@H](NC(=O)OCc2ccccc2)C(C)(C)C)cc1 | < 1 | 8.47 | 7.60 | 200 | 0.6 | –
COc1ccc(CN[C@@H](C(=O)N[C@@H]2c3ccccc3C[C@H]2O)[C@H](O)[C@H](Cc2ccccc2)NC(=O)[C@@H](NC(=O)OC(C)(C)C)C(C)(C)C)cc1 | – | 6.68 | – | – | – | IC50 (MT4 [10]): No activity
COc1ccc(CN[C@@H](C(=O)NC2c3ccccc3C[C@H]2O)[C@H](O)[C@H](Cc2ccccc2)NC(=O)[C@@H](NC(=O)CSc2nnc(C)s2)C(C)(C)C)cc1 (stereo partly specified) | 39 (≈ 29.7 µg/mL) | 8.10 | 6.75 | 20000 | 60.3 | –
CC(C)(C)OC(=O)N[C@@H](Cc1ccccc1)[C@@H](O)[C@@H](NCc1ccc(OCCO)cc1)C(=O)NCc1ccccc1 | – | – | – | – | – | IC50 (MT4 [10]): No activity
COc1ccc(CN[C@@H](C(=O)NC2c3ccccc3C[C@H]2O)[C@H](O)[C@H](Cc2ccccc2)NC(=O)[C@@H](NC(=O)CSc2nncn2C)C(C)(C)C)cc1 (stereo partly specified) | 260 (≈ 193 µg/mL) | 8.24 | 6.72 | 700 | 1.6 | –
CCOc1ccc(CN[C@@H](C(=O)N[C@H]2c3ccccc3C[C@H]2O)[C@H](O)[C@H](Cc2ccccc2)NC(=O)[C@@H](NC(=O)OCc2ccccc2)C(C)(C)C)cc1 | < 1 | – | 6.59 | 4300 | 23.9 | –
CC(C)(C)OC(=O)N[C@@H](Cc1ccccc1)[C@@H](O)[C@@H](NCc1ccccc1)C(=O)NCc1ccccc1 | < 1 | – | – | 400 | 0.8 | IC50 (MT4 [10]): No activity
CC(C)(C)OC(=O)N[C@@H](Cc1ccccc1)[C@@H](O)[C@@H](NCc1ccc(OCCN2CCOCC2)cc1)C(=O)N[C@@H]1c2ccccc2C[C@H]1O | – | 6.89 | – | – | – | IC50 (MT4 [8]): No activity

Source: ChEMBL document CHEMBL1129316, “Inhibitors of human immunodeficiency virus type 1 protease containing 2-aminobenzyl-substituted 4-amino-3-hydroxy-5-phenylpentanoic acid: synthesis, activity, and oral bioavailability” (J Med Chem, 1996)
